Active and inactive are the calls of the source. The rule behind the calls is not given here.
Key:
PC-3 [1] = test: Cytotoxicity against human PC3 cells after 72 hrs by MTT assay; assay type: functional, cell-based; conditions: PC-3, 72 h
Procedure, shortened: (§1)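 Exponentially growing cells seeded at 1–8 × 10³ cells/well and left 24 h. Medium then replaced with medium holding compound in DMSO (final DMSO <0.1%), ten serial threefold dilutions, or DMSO alone. Triplicate wells, 72 h exposure. MTT added, 1 h at 37 °C, formazan dissolved in DMSO, A550 read. IC50 by non-linear regression; mean ± SD of at least three experiments.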

HT-29 = test: Cytotoxicity against human HT-29 cells after 72 hrs by MTT assay; assay type: functional, cell-based; conditions: HT-29, 72 h; procedure, shortened: as §1
[2] = target: T1, DNA topoisomerase 1 (Homo sapiens) (UniProt P11387); test: Inhibition of DNA topoisomerase 1-mediated relaxation of supercoiled plasmid DNA at 100 uM after 3 hrs by gel electrophoresis
T1 sequence (whole entry): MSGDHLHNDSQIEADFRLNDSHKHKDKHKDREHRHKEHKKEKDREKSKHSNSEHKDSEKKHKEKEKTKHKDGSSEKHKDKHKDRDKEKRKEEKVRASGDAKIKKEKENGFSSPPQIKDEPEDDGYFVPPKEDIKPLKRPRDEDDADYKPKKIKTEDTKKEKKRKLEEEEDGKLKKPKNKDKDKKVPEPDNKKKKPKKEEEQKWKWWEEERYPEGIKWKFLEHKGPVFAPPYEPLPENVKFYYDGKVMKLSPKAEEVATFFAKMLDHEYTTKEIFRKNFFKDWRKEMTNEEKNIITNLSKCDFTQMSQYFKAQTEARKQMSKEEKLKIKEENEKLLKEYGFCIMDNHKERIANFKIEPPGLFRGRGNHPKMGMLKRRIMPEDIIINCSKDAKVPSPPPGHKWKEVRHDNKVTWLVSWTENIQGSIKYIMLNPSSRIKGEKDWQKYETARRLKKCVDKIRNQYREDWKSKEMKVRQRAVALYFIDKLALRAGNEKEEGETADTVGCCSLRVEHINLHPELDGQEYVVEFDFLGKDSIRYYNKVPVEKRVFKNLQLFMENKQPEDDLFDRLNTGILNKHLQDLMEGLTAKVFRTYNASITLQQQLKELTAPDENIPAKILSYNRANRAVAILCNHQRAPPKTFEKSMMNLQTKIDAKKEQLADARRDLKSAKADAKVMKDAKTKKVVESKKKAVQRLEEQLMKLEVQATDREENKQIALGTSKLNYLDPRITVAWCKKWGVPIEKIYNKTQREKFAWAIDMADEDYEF
Procedure, shortened: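 Topoisomerase I kit assay. Compound at 100 µM final with 0.5% DMSO. Started with 5 U topo I, run 30 min at 37 °C, stopped with 1% SDS. Products resolved on 1% agarose in TAE at 80 V for 3 h, ethidium-stained. Inhibition scored 0 to 3+.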

HepG2 = test: Cytotoxicity against human HepG2 cells after 72 hrs by MTT assay; assay type: functional, cell-based; conditions: HepG2, 72 h; procedure, shortened: as §1
BJ [3] = test: Cytotoxicity against human BJ cells after 72 hrs by MTT assay; assay type: cell-based; procedure, shortened: as §1
HeLa = test: Cytotoxicity against human HeLa cells after 72 hrs by MTT assay; assay type: functional, cell-based; procedure, shortened: as §1
Jurkat = test: Cytotoxicity against human Jurkat cells after 72 hrs by XTT assay; assay type: functional, cell-based
Procedure, shortened: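 Exponentially growing Jurkat cells (RPMI 1640, 10% heat-inactivated FBS, 1% P/S, 2 mM glutamine) seeded at 5.5 × 10³ cells/well. Exposed to ten serial threefold dilutions of compound or DMSO vehicle in medium, triplicate wells, 72 h. XTT labeling mixture then added for 4 h at 37 °C, A450 read. IC50 by non-linear regression; mean ± SD of at least three experiments.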

BJ [4] = test: Selectivity ratio of IC50 for human BJ cells to IC50 for human PC3 cells
PC-3 [5] = test: Ratio of betulinic acid IC50 to compound IC50 for human PC3 cells; assay type: functional
[6] = in the assay text read “after 30 mins” for “after 3 hrs”

| Compound | inhibition [2] | inhibition [2, 6] | IC50 (PC-3 [1]) [µM] | IC50 (HT-29) [µM] | IC50 (HepG2) [µM] | IC50 (BJ [3]) [µM] | IC50 (HeLa) [µM] | IC50 (Jurkat) [µM] | Ratio IC50 (BJ [4]) | Ratio IC50 (PC-3 [5]) |
| --- | --- | --- | --- | --- | --- | --- | --- | --- | --- | --- |
| C=C(C)[C@@H]1CC[C@]2(C(=O)O)CC[C@]3(C)[C@H](CC[C@@H]4[C@@]5(C)CC[C@H](O)C(C)(C)[C@@H]5CC[C@]43C)[C@@H]12 [BETULINIC ACID] | – | – | 21.5 | 12.8 | 36.4 | – | 26 | 26.9 | – | – |
| C=C(COC)[C@@H]1CC[C@]2(COC(=O)n3cncn3)CC[C@]3(C)[C@H](CC[C@@H]4[C@@]5(C)CC[C@H](O)C(C)(C)[C@@H]5CC[C@]43C)[C@@H]12 | Active | – | 2.6 | 5.8 | 9.1 | 46.6 | 24.3 | 9.5 | 15 | – |
| C=C(C)[C@@H]1CC[C@]2(COC(C)=O)CC[C@]3(C)[C@H](CC[C@@H]4[C@@]5(C)CC[C@H](OC(=O)n6ccnc6C)C(C)(C)[C@@H]5CC[C@]43C)[C@@H]12 | – | – | – | > 30 | > 30 | – | > 30 | > 30 | – | – |
| C=C(C)[C@@H]1CC[C@]2(C(=O)O)CC[C@]3(C)[C@H](CC[C@@H]4[C@@]5(C)C=C(OC(=O)n6ccnc6C)C(=O)C(C)(C)[C@@H]5CC[C@]43C)[C@@H]12 | – | Active | – | 5.9 | 4.7 | 37.2 | 6.4 | 9.4 | – | – |
| C=C(C)[C@@H]1CC[C@]2(COC(=O)n3ccnc3C)CC[C@]3(C)[C@H](CC[C@@H]4[C@@]5(C)CC[C@H](OC(C)=O)C(C)(C)[C@@H]5CC[C@]43C)[C@@H]12 | – | – | – | > 30 | > 30 | – | > 30 | > 30 | – | – |
| C=C(C)[C@@H]1CC[C@]2(COC(=O)n3cncn3)CC[C@]3(C)[C@H](CC[C@@H]4[C@@]5(C)CC[C@H](OC(C)=O)C(C)(C)[C@@H]5CC[C@]43C)[C@@H]12 | – | – | > 30 | > 30 | – | – | – | – | – | – |
| C=C(C)[C@@H]1CC[C@]2(C(=O)n3ccnc3C)CC[C@]3(C)[C@H](CC[C@@H]4[C@@]5(C)C=CC(=O)C(C)(C)[C@@H]5CC[C@]43C)[C@@H]12 | – | inactive | – | 9 | 6.8 | – | 10.6 | 12.5 | – | – |
| C=C(C)[C@@H]1CC[C@]2(COC(C)=O)CC[C@]3(C)[C@H](CC[C@@H]4[C@@]5(C)CC[C@H](OC(=O)n6cncn6)C(C)(C)[C@@H]5CC[C@]43C)[C@@H]12 | – | – | > 30 | > 30 | – | – | – | – | – | – |
| C=C(C)[C@@H]1CC[C@]2(C(=O)n3cncn3)CC[C@]3(C)[C@H](CC[C@@H]4[C@@]5(C)CC[C@H](OC(=O)n6cncn6)C(C)(C)[C@@H]5CC[C@]43C)[C@@H]12 | Active | – | 1.1 | 1.9 | 6.8 | 19.4 | 4.1 | 11.6 | 15 | 19 |
| C=C(C)[C@@H]1CC[C@]2(C(=O)n3cncn3)CC[C@]3(C)[C@H](CC[C@@H]4[C@@]5(C)C=C(O)C(=O)C(C)(C)[C@@H]5CC[C@]43C)[C@@H]12 | – | Active | 1.8 | 3.3 | 7.4 | 27.9 | 5.4 | 10.5 | 15 | 12 |

Continued, in another order:

| inhibition [2] | inhibition [2, 6] | Compound | IC50 (PC-3 [1]) [µM] | IC50 (HT-29) [µM] | IC50 (HepG2) [µM] | IC50 (BJ [3]) [µM] | IC50 (HeLa) [µM] | IC50 (Jurkat) [µM] | Ratio IC50 (BJ [4]) | Ratio IC50 (PC-3 [5]) |
| --- | --- | --- | --- | --- | --- | --- | --- | --- | --- | --- |
| inactive | – | C=C(C)[C@@H]1CC[C@]2(COC(=O)n3cncn3)CC[C@]3(C)[C@H](CC[C@@H]4[C@@]5(C)CC[C@H](O)C(C)(C)[C@@H]5CC[C@]43C)[C@@H]12 | 4.7 | 7.6 | – | – | – | – | – | – |
| inactive | – | C=C(C)[C@@H]1CC[C@]2(C(=O)n3ccnc3C)CC[C@]3(C)[C@H](CC[C@@H]4[C@@]5(C)CCC(=O)C(C)(C)[C@@H]5CC[C@]43C)[C@@H]12 | – | 4.7 | 5.5 | 48.4 | 4.2 | 5.3 | – | – |
| – | inactive | C=C(C)[C@@H]1CC[C@]2(COC(=O)n3ccnc3C)CC[C@]3(C)[C@H](CC[C@@H]4[C@@]5(C)CC[C@H](O)C(C)(C)[C@@H]5CC[C@]43C)[C@@H]12 | – | 16.2 | 36.4 | – | 11 | 15.8 | – | – |
| – | inactive | C=C(COC)[C@@H]1CC[C@]2(COC(=O)n3ccnc3C)CC[C@]3(C)[C@H](CC[C@@H]4[C@@]5(C)CC[C@H](O)C(C)(C)[C@@H]5CC[C@]43C)[C@@H]12 | – | 10.4 | 14.4 | – | 8.9 | 24.8 | – | – |
| – | inactive | C=C(COC)[C@@H]1CC[C@]2(COC(=O)n3ccnc3C)CC[C@]3(C)[C@H](CC[C@@H]4[C@@]5(C)CC[C@H](OC(=O)n6ccnc6C)C(C)(C)[C@@H]5CC[C@]43C)[C@@H]12 | – | > 30 | 28.2 | – | 13.4 | > 30 | – | – |
| inactive | – | C=C(C)[C@@H]1CC[C@]2(COC(=O)n3cncn3)CC[C@]3(C)[C@H](CC[C@@H]4[C@@]5(C)CC[C@H](OC(=O)n6cncn6)C(C)(C)[C@@H]5CC[C@]43C)[C@@H]12 | 7.9 | 17.5 | – | – | – | – | – | – |
| – | inactive | C=C(C)[C@@H]1CC[C@]2(COC(=O)n3ccnc3C)CC[C@]3(C)[C@H](CC[C@@H]4[C@@]5(C)CC[C@H](OC(=O)n6ccnc6C)C(C)(C)[C@@H]5CC[C@]43C)[C@@H]12 | – | > 30 | > 30 | – | > 30 | > 30 | – | – |
| – | Active | C=C(C)[C@@H]1CC[C@]2(CO)CC[C@]3(C)[C@H](CC[C@@H]4[C@@]5(C)CC[C@H](OC(=O)n6cncn6)C(C)(C)[C@@H]5CC[C@]43C)[C@@H]12 | 2.1 | 4.9 | 7.3 | 39.4 | 6.9 | 12.2 | 15 | – |
| – | Active | Cc1nccn1C(=O)OC[C@]12CC[C@@H]([C@@H](C)C=O)C1[C@H]1CC[C@@H]3[C@@]4(C)CC[C@H](O)C(C)(C)[C@@H]4CC[C@@]3(C)[C@]1(C)CC2 (stereo partly drawn) | – | 15.8 | 14.3 | – | 16.6 | 21.3 | – | – |
| inactive | – | C=C(COC)[C@@H]1CC[C@]2(COC(=O)n3cncn3)CC[C@]3(C)[C@H](CC[C@@H]4[C@@]5(C)CC[C@H](OC(=O)n6cncn6)C(C)(C)[C@@H]5CC[C@]43C)[C@@H]12 | 6.4 | 12.3 | – | – | – | – | – | – |
| Active | – | C=C(C)[C@@H]1CC[C@]2(C(=O)O)CC[C@]3(C)[C@H](CC[C@@H]4[C@@]5(C)CC[C@H](OC(=O)n6ccnc6C)C(C)(C)[C@@H]5CC[C@]43C)[C@@H]12 | – | 5.7 | 7.3 | 41.3 | 7.5 | 6.1 | – | – |

— ChEMBL document CHEMBL1165980, “Synthesis and structure-activity relationship study of novel cytotoxic carbamate and N-acylheterocyclic bearing derivatives of betulin and betulinic acid” (Bioorg Med Chem, 2010)
